# Data: the RNAGym collection of RNA variant scans (doi:10.1126/science.aae0568)
# Fewer inactive variants are shown than the library holds.
# B1: tRNA (parent)
# chain: GUUCCGUUGGCGUAAUGGUAACGCGUCUCCCUCCUAAGGAGAAGACUGCGGGUUCGAGUCCCGUACGGAACG
# Variants of: B1
# Experiment: yeast fitness relative to wild type (ratio to wild type); higher = fitter; tRNA-Arg(CCU), competitive growth, 37 C, YPD
# How it was run: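 Amplicons of the tRNA-Arg(CCU) gene were sequenced, 100-nucleotide paired-end, from the start population and from each end population of a pooled yeast competition. The competition, in six parallel replicates, lasted 24 hours in YPD at 37°C. Fitness relative to wild type was calculated from changes in genotype frequencies. Genotypes had to have ≥ 100 starting reads, and estimates < 0.5 were set to 0.5.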
row,Variant,yeast fitness
1,C22A U26A C29G C34G G50C U64C,≤ 0.5
2,A21U C33U G38A A45U C62U,≤ 0.5
3,C22G U26A C29G A70U,0.591
4,A21U C29U G48A U54C,≤ 0.5
5,C22A C49U C55A,0.656
6,C22G U47G C66U A69C,≤ 0.5
7,A21G G68C,0.949
8,A21G G68U,1.07
9,A21G A36G G38C G50A,≤ 0.5
10,C22A C24U G58C C62G,≤ 0.5
11,C22G G44C A70C,0.553
12,A21G U59C,0.883
13,A21G G23A A45C G52A,0.517
14,C22G C27G U59C C62U G68U,0.529
15,A21U A42G C62A,≤ 0.5
16,A21U U54A C61U,≤ 0.5
17,C22G U32A,0.71
18,A21C U32C A40G G68A,≤ 0.5
19,A21U U32C A45U G67C,≤ 0.5
20,A21G C30U G67A,0.633
21,C22A A65U,0.849
22,C22G C30G C55A,≤ 0.5
23,C22A C24G A36G G39C G56A,≤ 0.5
24,C22G C24G A45C G63C,0.563

row,Variant,yeast fitness
1,A21G A40G C55A,0.535
2,A21G U28A C29U G58A,0.528
3,A21G A42U G67A,0.54
4,A21G U32C C34A C55A A69C,≤ 0.5
5,C22G G41A G48C G68C,≤ 0.5
6,A21U A37U C60G,0.608
7,C22A C30U C49U C66U,0.601
8,C22G C34A A42G C66A,≤ 0.5
9,C22A G41A C46U C66U,0.716
10,C22G G44C C55U,0.564
11,A21C U26G,0.642
12,C22A U35G,0.631
13,A21U C31G A40U G50C C61A C66U,0.513
14,C22G A42G C60A,≤ 0.5
15,C22G C27G C29G C34A A43U,≤ 0.5
16,C22G C49U C62G,0.558
17,C22G C31U U64C,0.748
18,A21G C55A,0.641
19,A21G C55G,0.671
20,A21C U53G,0.567
21,C22G C24U A43C A70U,≤ 0.5
22,A21G C31G C33G,≤ 0.5
23,A21U G50C C61G A70U,≤ 0.5
24,A21U A42U G44C C60G C62G,≤ 0.5

row,Variant,yeast fitness
1,C22G C29A G63A,0.553
2,A21G C27G A42U,≤ 0.5
3,A21G C31U C49U,0.97
4,A21U C31A G39C C66U,≤ 0.5
5,A21G C24G A37U C66U,≤ 0.5
6,A21G A37G C60G,≤ 0.5
7,A21U G48C C55A C66U,≤ 0.5
8,A21U A42G U59A C60A A69U,≤ 0.5
9,A21G U35G A57C G67C,≤ 0.5
10,A21U G48C,0.586
11,A21U C31G C33G,≤ 0.5
12,A21C U28C,0.852
13,C22G U54A U59A C61U,≤ 0.5
14,C22G U32C G67A,0.564
15,C22A C30U C31G C61U A69C,≤ 0.5
16,C22G C31G C49U U54G,0.568
17,A21U A36C G39A,0.58
18,A21U C46G U47C G56A C60A,≤ 0.5
19,C22G G50A,0.837
20,A21U A40C,0.727
21,A21G C33U C49A,0.502
22,A21G A43U G58C C60A C66U,≤ 0.5
23,C22G C34A G67U,≤ 0.5
24,C22G A45C G52C A57U,0.549

row,Variant,yeast fitness
1,C22G C27G C31G C49A G52A,≤ 0.5
2,C22G A43G C55U U64G,≤ 0.5
3,C22G C60A,0.679
4,A21C U47A C60U G67C,≤ 0.5
5,A21U U28A A40U C55A A70G,≤ 0.5
6,C22A C33G A43C,0.55
7,C22A A36G,0.8
8,A21U C22U A42C A43U G44C A65C,0.663
9,A21C U28A G68A,≤ 0.5
10,A21G A40G C49G U59G G67C,≤ 0.5
11,C22G U28A C31G G39A C55A G68C,≤ 0.5
12,A21U G23C C62A,≤ 0.5
13,A21U A37U,0.672
14,C22A U26A C66U,0.582
15,C22A G41C A65C,≤ 0.5
16,C22G G25C U26C C27G A40G,≤ 0.5
17,A21G U59C A65U G67C A70C,≤ 0.5
18,A21G A37G,0.692
19,A21G U32C U59G C61U C66U A70C,0.572
20,A21G A45C C49U C55U,0.531
21,A21U C34A U54A C62A A70G,≤ 0.5
22,A21U C34A G56C G63A U64C G67C,≤ 0.5
23,A21G C46U,0.97
24,A21G C46A,1.01

row,Variant,yeast fitness
1,C22A A40G C60G A70G,≤ 0.5
2,A21G C31G A65C,0.674
3,A21U C30G C31U G48C,0.753
4,A21U C49G,0.618
5,C22A C31A U53C A57C C60U,≤ 0.5
6,A21U G23A A37U,≤ 0.5
7,A21U C55G,0.527
8,A21U C29G C49G,0.519
9,C22G C31G C49U,0.605
10,A21U G48C C55A C66G G67C,0.526
11,A21G U26C C27G G48C G67A,≤ 0.5
12,C22G C31U U53A,≤ 0.5
13,C22A U32C C66U,0.503
14,A21G C27U A69U,0.772
15,A21U C27G C33U C34A C66U,≤ 0.5
16,A21U A40C A42U C49U G50C G63A C66U,≤ 0.5
17,A21U A37U A40U G50C,≤ 0.5
18,C22A C31G G41C G63C A70U,≤ 0.5
19,A21U C22A G50C,0.575
20,C22G G25C U35C A37G A65U,≤ 0.5
21,C22G A36C G68C,≤ 0.5
22,C22G U32C A43G G52A C61G,≤ 0.5
23,C22G C34U,0.696
24,C22A C30U C31G A57C A65C A70C,≤ 0.5

row,Variant,yeast fitness
1,A21G C33G C34G,0.547
2,A21G G23A A40C G52A,≤ 0.5
3,C22A C24G A69U,≤ 0.5
4,C22A C24U C30U C31G,0.531
5,A21U C31A C61U,≤ 0.5
6,A21G G50A C55U U64C,≤ 0.5
7,A21U C62U C66G,≤ 0.5
8,A21U G44A,0.782
9,A21G A69U,1.07
10,C22A C27G G38C A43C C66U A69G,≤ 0.5
11,C22G C29A,0.662
12,A21G C46U C66U,0.742
13,C22G A36C U47A,0.552
14,C22G C31G C62U G68C,≤ 0.5
15,C22A C49U G51C,≤ 0.5
16,C22A C24G U32C C34U,≤ 0.5
17,A21U G44C G58A A65G,≤ 0.5
18,C22G C29G G41C,≤ 0.5
19,C22G C24A C27U U59A,≤ 0.5
20,C22G U47A G52A,≤ 0.5
21,C22G C49G G68C,0.529
22,C22G A45U G48C C49G,≤ 0.5
23,A21U G25A G56C,≤ 0.5
24,A21C U35C,0.856

row,Variant,yeast fitness
1,C22G C66U,0.896
2,A21U G52A C62G,≤ 0.5
3,A21G G39A U54C,0.589
4,C22A A57U,0.606
5,C22G A45C C61U A65G,≤ 0.5
6,C22A C61A,0.611
7,A21G C22A G50C,≤ 0.5
8,C22A U32C A37C A65G,≤ 0.5
9,A21G U47C C49U,0.773
10,A21G U35C C66A,≤ 0.5
11,A21U C34G G56A,≤ 0.5
12,C22G U28C C29A A42C,≤ 0.5
13,C22G C27G U59C C61U C62U G68U,≤ 0.5
14,C22G C29G C46U G63A A70U,≤ 0.5
15,A21G C49U,0.994
16,C22G G68A,0.813
17,A21U C29A,0.751
18,A21G A36C,0.557
19,C22G C29A A45U,0.615
20,A21U C34G U35C,0.785
21,A21U C49U U54A,≤ 0.5
22,C22A G39C A43U U53C U54A,≤ 0.5
23,C22A A45C U54C,0.522
